Assay results reported in ChEMBL document CHEMBL1914456, “Design, synthesis and biological evaluation of mannosyl triazoles as FimH antagonists” (Bioorg Med Chem, 2011).
In brackets after ≈: the same amount, converted by molar mass.

Assays:
[1] = target: Type 1 fimbrin D-mannose specific adhesin (Escherichia coli K-12, UniProt P08191); assay: Antagonist activity at Escherichia coli recombinant C-terminal 6His-tagged FimH-CRD with a C-terminal thrombin cleavage site expressed in Escherichia coli HM125 assessed as inhibition of streptavidin-horseradish peroxidase conjugated TM-PAA polymer binding after 3 hrs by spectrophotometry
Method in brief: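 Plates coated overnight at 4 °C with 10 µg/mL FimH-CRD-Th-6His in 20 mM HEPES, 150 mM NaCl, 1 mM CaCl2, pH 7.4, then blocked with 3% BSA for 2 h at 4 °C. Fourfold serial dilutions in buffer with 5% DMSO plus 0.5 µg/mL streptavidin-peroxidase TM-PAA polymer, 3 h at 25 °C. ABTS for 4 min, stopped with oxalic acid, OD 415 nm. Duplicates, repeated at least twice; n-heptyl α-D-mannoside on each plate; IC50 from curve fit.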

[2] = target: Type 1 fimbrin D-mannose specific adhesin (Escherichia coli K-12) (UniProt P08191); assay: Ratio of compound IC50 to n-heptyl alpha-D-mannopyranoside IC50 for Escherichia coli recombinant C-terminal 6His-tagged FimH-CRD with a C-terminal thrombin cleavage site expressed in Escherichia coli HM125 assessed as inhibition of streptavidin-horseradish peroxidase conjugated TM-PAA polymer binding after 3 hrs by spectrophotometry
Method in brief: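 FimH-CRD-Th-6His from E. coli HM125, purified on Ni-NTA, coated at 10 µg/mL in assay buffer (20 mM HEPES, 150 mM NaCl, 1 mM CaCl2, pH 7.4) overnight at 4 °C. Wells blocked with 3% BSA for 2 h at 4 °C. Four-fold serial dilutions of compound in buffer with 5% DMSO were added with streptavidin-peroxidase-coupled TM-PAA polymer (0.5 µg/mL). Plates were incubated 3 h at 25 °C, 350 rpm. ABTS was developed 4 min, stopped with 2% oxalic acid, and read at 415 nm. Each compound was run in duplicate and repeated at least twice. IC50 is the concentration that halves maximal specific TM-PAA binding. rIC50 is compound IC50 divided by the IC50 of n-heptyl α-D-mannopyranoside run on the same plate.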

[3] = Octanol-phosphate buffer distribution coefficient, log D of the compound at pH 7.4 after 2 hrs by shake flask method using LC-MS analysis; type: physicochemical
Method in brief: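 Miniaturized shake flask. Phosphate buffer (0.1 M, pH 7.4) and 1-octanol mutually saturated. Analyte at 1 µM in buffer, overlaid with octanol at two volume ratios chosen by ALOGPS-predicted logP, three determinations per ratio.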

[4] = Permeability of the compound assessed as membrane retention at pH 5 to 7.4 after 16 hrs by PAMPA assay; type: ADME; settings: pH 5, 16 h
Method in brief: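 PAMPA sandwich: donor wells with compound solution, acceptor filter impregnated with GIT-0 lipid and filled with acceptor sink buffer. Incubated undisturbed for 16 h. Donor and acceptor samples quantified by UV spectroscopy and LC-MS; log Pe and membrane retention calculated from these.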

[5] = Thermodynamic solubility of the compound at pH 6.5 after 24 hrs by shake flask method using LC-MS analysis; type: physicochemical; settings: buffer, read-out: Therm_solubility
Method in brief: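 1 mg solid shaken in 250 µL 50 mM phosphate buffer, pH 6.5: sonicated 15 min, shaken at 600 rpm and 25 °C for 2 h, then left 24 h. pH measured, then filtered by centrifugation. Filtrate diluted and quantified by LC-MS against a six-point calibration from 0.1 to 10 µg/mL.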

[6] = Antagonist activity at Escherichia coli […] FimH assessed as disaggregation of microorganism from guinea pig erythrocytes measured for 1400 secs by aggregometry; type: functional
Method in brief: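 E. coli UTI89 and guinea pig erythrocytes (separated on Histopaque), each adjusted to OD600 of 4 (1.9 × 10⁸ CFU/mL and 2.2 × 10⁶ cells/mL). Aggregation read as optical density at 740 nm, 37 °C, stirring at 1000 rpm. Instrument calibrated with protein-poor plasma in PBS as 100% and protein-rich plasma with erythrocytes as 0%. Triplicates; IC50 from area under the disaggregation curve.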

[7] = test system: Escherichia coli; assay: Ratio of compound IC50 to n-heptyl alpha-D-mannopyranoside IC50 for Escherichia coli […] FimH assessed as disaggregation of microorganism from guinea pig erythrocytes measured for 1400 secs by aggregometry

Chain of Type 1 fimbrin D-mannose specific adhesin (P08191 whole entry): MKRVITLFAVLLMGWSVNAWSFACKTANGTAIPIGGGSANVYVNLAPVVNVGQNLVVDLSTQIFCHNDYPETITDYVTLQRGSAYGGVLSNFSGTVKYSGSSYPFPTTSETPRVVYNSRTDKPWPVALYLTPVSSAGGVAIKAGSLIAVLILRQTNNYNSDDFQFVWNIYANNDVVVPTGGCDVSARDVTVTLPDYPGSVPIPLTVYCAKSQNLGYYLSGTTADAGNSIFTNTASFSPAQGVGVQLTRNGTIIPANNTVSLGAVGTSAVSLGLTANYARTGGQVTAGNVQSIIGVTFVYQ
Chain of Type 1 fimbrin D-mannose specific adhesin (Escherichia coli K-12) (P08191 whole entry): as above

IC50 [1] [nM] | Ratio IC50 [2] | logD at 2 h [3] | R% [4] | solubility thermodynamic at 24 h [5] [µg/mL] | IC50 [6] | Ratio IC50 [7] | Structure (SMILES)
327 | 5 | -0.83 | impermeable | – | – | – | OC[C@H]1O[C@H](Cn2cc(COc3ccccc3)nn2)[C@@H](O)[C@@H](O)[C@@H]1O
161 | 2.5 | -0.05 | 7.9% | 2600 (≈ 7.08 mM) | – | – | COc1ccc(-n2cc(CO[C@H]3O[C@H](CO)[C@@H](O)[C@H](O)[C@@H]3O)nn2)cc1
493 | 7.5 | -0.18 | 5.5% | > 3000 | – | – | OC[C@H]1O[C@H](n2cc(COc3ccccc3)nn2)[C@@H](O)[C@@H](O)[C@@H]1O
639 | 9.7 | 0.68 | impermeable | > 3000 | – | – | OC[C@H]1O[C@H](Cn2cc(-c3cccc(Cl)c3)nn2)[C@@H](O)[C@@H](O)[C@@H]1O
667 | 10.2 | -0.33 | 3% | > 3000 | – | – | OC[C@H]1O[C@H](OCc2cn(Cc3ccccc3)nn2)[C@@H](O)[C@@H](O)[C@@H]1O
778 | 11.9 | -0.15 | 4.6% | > 3000 | – | – | OC[C@H]1O[C@H](OCc2cn(-c3ccc(F)cc3)nn2)[C@@H](O)[C@@H](O)[C@@H]1O
333 | 5.1 | < -1.5 | impermeable | 1880 (≈ 5.82 mM) | Not Active | – | OC[C@H]1O[C@H](Cn2cc(-c3cccnc3)nn2)[C@@H](O)[C@@H](O)[C@@H]1O
216 | 3.3 | -1.04 | 10.3% | 1380 (≈ 4.47 mM) | – | – | OC[C@H]1O[C@H](n2cc(-c3cccnc3)nn2)[C@@H](O)[C@@H](O)[C@@H]1O
1900 | 29 | – | – | – | – | – | CO[C@H]1O[C@H](CO)[C@@H](O)[C@H](O)[C@@H]1O
– | 3.8 | 0.21 | 6.4% | > 3000 | – | – | OC[C@H]1O[C@H](n2cc(-c3ccccc3)nn2)[C@@H](O)[C@@H](O)[C@@H]1O
348 | 5.3 | 0.18 | 5.4% | > 3000 | – | – | OC[C@H]1O[C@H](OCc2cn(-c3cccc(F)c3)nn2)[C@@H](O)[C@@H](O)[C@@H]1O
135 | 2.1 | 0.07 | 9.8% | > 3000 | – | – | OC[C@H]1O[C@H](OCc2cn(C34CC5CC(CC(C5)C3)C4)nn2)[C@@H](O)[C@@H](O)[C@@H]1O
65.6 | – | 1.65 | 21% | > 3000 | – | 1 | CCCCCCCO[C@H]1O[C@H](CO)[C@@H](O)[C@H](O)[C@@H]1O
– | 6.1 | -0.16 | 4.9% | 2600 (≈ 6.8 mM) | – | – | O=[N+]([O-])c1ccc(-n2cc(CO[C@H]3O[C@H](CO)[C@@H](O)[C@H](O)[C@@H]3O)nn2)cc1
565 | 8.6 | 0.23 | 6.3% | 1490 (≈ 4.44 mM) | – | – | Cc1ccc(-c2cn(C[C@H]3O[C@H](CO)[C@@H](O)[C@H](O)[C@@H]3O)nn2)cc1
452 | 6.9 | -0.38 | 4% | > 3000 | – | – | COc1cccc(Cn2cc(CO[C@H]3O[C@H](CO)[C@@H](O)[C@H](O)[C@@H]3O)nn2)c1
331 | 5.1 | 1.22 | 13.2% | 705 (≈ 2.06 mM) | – | – | OC[C@H]1O[C@H](n2cc(-c3cccc(Cl)c3)nn2)[C@@H](O)[C@@H](O)[C@@H]1O
112 | 1.7 | -0.3 | 2.9% | > 3000 | – | – | O=[N+]([O-])c1ccc(-n2cc(CCO[C@H]3O[C@H](CO)[C@@H](O)[C@H](O)[C@@H]3O)nn2)cc1
169 | 2.6 | – | – | > 3000 | – | – | O=C([O-])c1cncc(-n2cc(CO[C@H]3O[C@H](CO)[C@@H](O)[C@H](O)[C@@H]3O)nn2)c1.[Na+]
511 | 7.8 | -0.4 | 3.1% | > 3000 | – | – | COc1ccc(Cn2cc(CO[C@H]3O[C@H](CO)[C@@H](O)[C@H](O)[C@@H]3O)nn2)cc1
560 | 8.5 | -0.36 | 7.8% | > 3000 | – | – | OC[C@H]1O[C@H](Cn2cc(-c3ccccc3)nn2)[C@@H](O)[C@@H](O)[C@@H]1O
70 | 1.1 | 0.24 | 9.2% | > 3000 | Not Active | – | OC[C@H]1O[C@H](OCc2cn(-c3ccncc3)nn2)[C@@H](O)[C@@H](O)[C@@H]1O
194 | 3 | 1.07 | impermeable | 525 (≈ 1.35 mM) | Not Active | – | OC[C@H]1O[C@H](Cn2cc(-c3ccc(C(F)(F)F)cc3)nn2)[C@@H](O)[C@@H](O)[C@@H]1O
296 | 4.5 | – | – | > 3000 | – | – | O=C([O-])c1cccc(-n2cc(CO[C@H]3O[C@H](CO)[C@@H](O)[C@H](O)[C@@H]3O)nn2)c1.[Na+]
207 | 3.2 | – | – | > 3000 | – | – | O=C([O-])c1ccc(-n2cc(CO[C@H]3O[C@H](CO)[C@@H](O)[C@H](O)[C@@H]3O)nn2)cc1.[Na+]
229 | 3.5 | < -1 | 11.8% | > 3000 | – | – | COc1cccc(Cn2cc(CCO[C@H]3O[C@H](CO)[C@@H](O)[C@H](O)[C@@H]3O)nn2)c1
